Beta2AR agonist = activates human beta-2 adrenergic receptor causing internalization | P07550 | Am2.2-beta2AR cells, FAP receptor internalization, flow cytometry | response, % (concentration not given with the values) | hit rate 0.43% among 340,000 | AID 504454;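 active means response above a set limit, near 3 SD of response in nonfluorescent compounds, cut at about 42% in these data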
MC4R antagonist = human MC4R antagonism in cAMP assay | hit rate 0.48% among 360,000 | P32245 | inhibition, % at 6.5 µM | MC4R-expressing cells, MTII-stimulated cAMP, LANCE TR-FRET;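 active means inhibition above its plate's cutoff, the mean of tested wells on that plate plus 3 SD, cut at about 29% in these data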;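 further: 0% = Melanotan II alone and 100% = Melanotan II plus saturating MCL0020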
Target sequence (P32245 whole entry, looked up): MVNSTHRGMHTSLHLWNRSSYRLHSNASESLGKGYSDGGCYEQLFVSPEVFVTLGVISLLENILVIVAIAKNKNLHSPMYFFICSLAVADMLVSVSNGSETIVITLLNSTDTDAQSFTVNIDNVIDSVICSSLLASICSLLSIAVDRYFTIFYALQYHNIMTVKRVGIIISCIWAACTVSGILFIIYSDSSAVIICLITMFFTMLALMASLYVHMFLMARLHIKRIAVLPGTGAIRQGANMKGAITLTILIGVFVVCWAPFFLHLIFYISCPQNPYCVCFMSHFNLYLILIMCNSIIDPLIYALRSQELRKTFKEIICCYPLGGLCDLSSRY
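Assay system: human MC4R-expressing U2OS cells; reagent: Melanotan II stimulation of cells; dosing: 6.5 µM single dose; timing: compound 30 min, challenge 1 h, detection 1 h; signal: TR-FRET cAMP assay; replicates: one well per compound, no replicates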
TAAR1 ag = human TAAR1 agonism; CHO RD-HGA16 TAAR1, Fluo-8 calcium fluorescence; vehicle wells 0%, saturating PEA agonist 100%; AID 624467; Q96RJ0; activation, % at 3 µM; hit rate 0.99% among 360,000;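 active means activation above the mean activation of all test compounds in the run plus 3 SD, cut at about 38% in these data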
Target sequence (Q96RJ0 whole entry, looked up): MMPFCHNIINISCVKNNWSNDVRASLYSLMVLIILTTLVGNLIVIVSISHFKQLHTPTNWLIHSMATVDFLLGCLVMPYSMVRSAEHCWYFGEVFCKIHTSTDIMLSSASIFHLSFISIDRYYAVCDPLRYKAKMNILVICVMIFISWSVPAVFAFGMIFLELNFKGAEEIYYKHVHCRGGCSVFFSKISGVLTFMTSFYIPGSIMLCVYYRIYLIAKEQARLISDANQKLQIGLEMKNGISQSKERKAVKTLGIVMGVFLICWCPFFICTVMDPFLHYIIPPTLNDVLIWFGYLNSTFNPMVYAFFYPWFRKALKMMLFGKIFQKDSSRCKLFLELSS
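Benchmarks: low control DMSO, high control PEA (EC100); System: CHO RD-HGA16 cells carrying human TAAR1 plus Gα16; Detection: Fluo-8 fluorescence, 5 s baseline then 140 s kinetic read; Schedule: 17-24 h plating, Fluo-8 75 min 37 °C, 30 min RT; Read-out basis: % activation from peak over basal fluorescence ratio, DMSO-to-PEA scaled.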
HTR2A ag = mouse HTR2A agonism via beta-arrestin recruitment. P35363. CHO-K1 mHTR2A beta-arrestin complementation, luminescence; percent of 30 µM serotonin response. activation, % at 7.6 µM. hit rate 0.66% among 360,000;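 active means activation above a run cutoff, the mean activation of all tested compounds plus 3 SD, cut at about 14% in these data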;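 further: 0% = plate median of compound wells and 100% = 30 µM serotonin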
MC4R barr agon = activates human MC4R beta-arrestin recruitment; U2OS MC4R beta-arrestin complementation, luminescence; percent of melanotan II response, DMSO zero; hit rate 0.98% among 360,000; P32245; activation, % at 8.9 µM;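 active means activation above a per-plate cutoff, the mean activation of sample wells on that plate plus 3 SD, cut at about 8% in these data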
TAAR1 antagonist = antagonists of human TAAR1; Q96RJ0; CHO RD-HGA16 TAAR1, Fluo-8 calcium fluorescence, antagonist; inhibition, % at 3 µM; hit rate 1.5% among 360,000; AID 624466;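 active means inhibition above a per-plate cutoff, the mean inhibition of test compounds on that plate plus 3 SD, cut at about 49% in these data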;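 further: 0% = DMSO plus EC80 beta-PEA response and 100% = DMSO alone without agonist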
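Assay system: CHO-derived RD-HGA16 cells stably expressing human TAAR1 plus Gα16. Timing: 140 s kinetic read after compound, 140 s after agonist. Technique: kinetic Fluo-8 calcium fluorescence measurement. Measure: % inhibition of agonist calcium response.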
nonsel antag count = nonselective antagonism, TAAR1 counter-screen; shares compounds with TAAR1 antagonist; counterscreen cell line, calcium fluorescence, antagonist mode; inhibition, % at 3 µM; hit rate 77% among 2,400; AID 651780; in the data active means inhibition above about 22%;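 further: CHO-Ga16 host cells stimulated with ATP at an EC80 level; 0% = agonist EC80 plus vehicle and 100% = vehicle without agonist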
TAAR1 ant conf = confirmation of human TAAR1 antagonists; shares compounds with TAAR1 antagonist; TAAR1-expressing cells, fluorescence antagonist read-out; inhibition, % at 3 µM; hit rate 40% among 2,400; AID 651785; in the data active means inhibition above about 49%;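 further: CHO-Ga16 host cells challenged with agonist PEA near its EC80; 0% = agonist at EC80 plus vehicle and 100% = vehicle with no agonist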
Ga16 ag counter = nonselective Ga16 agonism, counter-screen. shares compounds with TAAR1 antagonist. Ga16-expressing cells, calcium fluorescence, agonist counterscreen. activation, % at 3 µM. hit rate 18% among 2,400; in the data active means activation above about 12%;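 further: 0% = vehicle wells and 100% = saturating stimulus response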
TAAR1 ag count = TAAR1 agonism, antagonist counter-screen; shares compounds with TAAR1 antagonist; hTAAR1 cell line, fluorescence activation, agonist mode; activation, % at 3 µM; hit rate 2% among 2,400; in the data active means activation above about 37%;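 further: CHO cells stably expressing TAAR1 with calcium dye readout; 0% = DMSO vehicle and 100% = full agonist response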
* hit, by the source's call; x = no result shown. Sampled rows, rich in hits. Any-hit rate of the full collection: about 4.3%.

SMILES	Beta2AR agonist	MC4R antagonist	TAAR1 ag	HTR2A ag	MC4R barr agon	TAAR1 antagonist	nonsel antag count	TAAR1 ant conf	Ga16 ag counter	TAAR1 ag count
COc1ccc(-c2cc(C(=O)Nc3ccc(O)cc3)c3ccccc3n2)cc1OC	28	-6	17	0	1	62*	33*	48	11	9
O=C(O)c1cccc(Nc2ccc3nonc3c2[N+](=O)[O-])c1	-7	-9	0	-2	-1	-12	x	x	x	x
O=C(Oc1ccc(/C=N/NC(=O)c2ccccc2O)cc1)c1ccccc1	5	-6	10	7	-2	74*	38*	68*	8	10
CC[C@H](C)[C@@H](CNC)NC[C@@H](Cc1ccc(O)cc1)NCC(C)(C)C	0	9	20	4	0	-14	x	x	x	x
COc1ccc(C2(C)NC(=O)N(CC(=O)Nc3ccc(Br)cc3F)C2=O)cc1OC (configuration not stated)	-6	13	4	-3	1	-13	x	x	x	x
COc1ccccc1N1CCN(C(=O)CCCCCn2c(=O)[nH]c3ccsc3c2=O)CC1	17	17	12	1	0	56*	28*	42	8	7
OC1(c2cccc(C(F)(F)F)c2)CCN(c2ccc(-c3ccccc3)nn2)CC1	-1	14	10	-4	9.2*	75*	19	39	4	-1
C=C(C)c1cccc(C(C)(C)NC(=O)Nc2ccc(C(C)=O)cc2)c1	4	16	7	2	1	12	x	x	x	x
O=C(Nc1ccc2c(c1)CCCN2C(=O)c1cccs1)c1cccc(F)c1	12	22	6	-9	-2	69*	29*	45	7	3
COc1ccc(S(=O)(=O)N(C)CC(=O)NCc2ccco2)cc1Cl	x	-1	3	3	-2	-2	x	x	x	x
COc1ccc(-c2cn3c(C)c(C(=O)Nc4cccc(NC(C)=O)c4)sc3n2)cc1	18	16	15	6	-1	50*	27*	47	13*	9
CCCn1c(SCC(=O)c2c(C)[nH]c(C)c2C(=O)OCC)nc2ccccc21	0	6	12	-3	-2	49*	18	34	10	15
C#CCN(Cc1cccc(F)c1)C(=O)c1nnc2c3cc(F)ccc3n(S(=O)(=O)c3ccc(OC)cc3)c2n1	x	x	0	x	x	-2	x	x	x	x
O=S1(=O)N[C@@H](Cc2ccccc2)COc2cccc(N3CCCCC3)c21	x	x	1	x	x	7	x	x	x	x
Cc1cccc(OCC(=O)Nc2nccs2)c1C	4	1	7	7	-1	5	x	x	x	x
Clc1ccc(-c2nnc(-c3ccc(Br)cc3)c(N3CCSCC3)n2)cc1	4	6	1	0	-2	-5	x	x	x	x
COc1cccc(CNn2c(-c3cccc(C)c3)nc3ccccc3c2=O)c1O	-6	5	4	2	0	54*	13	39	7	5
Cc1sc2ncnc(N3CCC(C(=O)NNC(=O)COc4ccc(Br)cc4)CC3)c2c1C	15	-4	20	6	-4	76*	42*	53*	12*	21
CC(C)C[C@H](NC(=O)c1ccc(Cl)cc1Cl)C(=O)N1CCC[C@H]1C(=O)NCc1ccccc1	x	x	-2	x	x	-19	x	x	x	x
COc1ccc(C(=O)COC(=O)C(CCCCN2C(=O)C3C4C=CC(C4)C3C2=O)N2C(=O)C3C4C=CC(C4)C3C2=O)cc1 (configuration not stated)	4	9	21	3	2	59*	33*	51*	9	9
COc1cccc(NC(=O)CN(C)C(=O)c2cc(-c3cccc(Br)c3)nc3ccccc23)c1	10	10	10	-2	-1	79*	39*	47	7	4
O=C(N[C@@H](Cc1ccccc1)C(=O)OCC(=O)N1CCOCC1)c1cccs1	-2	13	2	-2	-1	12	x	x	x	x
COc1ccccc1N1CCN(C(=O)CCCn2c(=S)[nH]c3ccccc3c2=O)CC1	x	14	8	1	0	65*	19	36	7	10
O=C(COc1ccc(Cl)cc1Cl)N/N=C/c1cccnc1	-16	-3	11	-4	-3	-13	x	x	x	x
CC(C)(C)c1nnc(N/N=C/c2ccccc2)n(N)c1=O	0	4	13	7	-1	59*	30*	52*	9	5
SMILES	Beta2AR agonist	MC4R antagonist	TAAR1 ag	HTR2A ag	MC4R barr agon	TAAR1 antagonist	nonsel antag count	TAAR1 ant conf	Ga16 ag counter	TAAR1 ag count
O=C(Nc1cccc(/C=C/c2nc3ccccc3c(=O)[nH]2)c1)c1ccccc1Cl	29	25	10	-3	6	68*	30*	48	12*	5
O=C(NCc1ccccc1)C(c1cc2ccccc2o1)n1c(=O)c(-c2ccccc2)nc2ccccc21 (configuration not stated)	x	x	2	-2	x	-28	x	x	x	x
COc1cccc2ccc(CC(O)(c3ccccc3)c3ccccc3)nc12	x	16	1	-2	0	-21	x	x	x	x
O=C(c1ccncc1)N1CCN(C(=O)c2ccco2)CC1	-4	4	4	11	-2	-13	x	x	x	x
O=C(c1ccc(N2CN(C(=O)c3ccco3)c3nc4ccccc4nc32)cc1)N1CCOCC1	0	23	26	4	2	53*	21	43	10	9
C/C(=N\NC(=O)c1ccncc1)c1cc2ccccc2oc1=O	0	8	3	-2	-3	-1	x	x	x	x
